Source: ChEMBL document CHEMBL1132285, “The presence of substituents on the aryl moiety of the aryl phosphoramidate derivative of d4T enhances anti-HIV efficacy in cell culture: A structure-activity relationship” (J Med Chem, 1999)

Assays:
[1] = test system: CCRF-CEM; assay: In vitro effective compound concentration required to protect CEM/O cells against the cytopathogenicity of HIV-1; format: functional, cell-based; details: Homo sapiens
Outline: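 CEM/0 cells at 250 000 cells/mL were infected with HIV-1 (~20 CCID50/mL) or HIV-2 strain ROD (~100 CCID50/mL), then mixed 1:1 with compound dilutions. After 4 days at 37 °C, giant cell formation was scored. EC50 is the concentration inhibiting HIV-induced giant cell formation by 50%. Values are means of 2–4 independent experiments.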

[2] = test system: CCRF-CEM; assay: In vitro effective compound concentration required to protect CEM/TK cells against the cytopathogenicity of HIV-2; details: Homo sapiens

- EC50 [1]: 0.651 µM
- EC50 [2]: 33 µM
Structure (SMILES): Cc1cn([C@H]2C=C[C@@H](CO)O2)c(=O)[nH]c1=O [STAVUDINE]
